In series [1] the target is Dual specificity tyrosine-phosphorylation-regulated kinase 1A (Rattus norvegicus, UniProt Q63470). As to the kind of experiment: Inhibition of rat recombinant GST-tagged DYRK1A expressed in Escherichia coli using myelin basic protein substrate.
Series [2] addresses Cyclin-dependent kinase 5/CDK5 activator 1 (Homo sapiens, UniProt Q00535). Briefly: Inhibition of human recombinant CDK5/P25 using myelin basic protein substrate. It is filed as protein-complex assay.
Series [3] deals with PI3-kinase p110-alpha/p85-alpha (Homo sapiens, UniProt P42336). Briefly: Inhibition of PI3K p110alpha/p85alpha by fluorescence based immunoassay. Format: protein-complex assay. In a few lines:
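ADAPTA TR-FRET ADP-detection kinase assay. Detection used 6 nM Eu-anti-ADP antibody, 12 nM Alexa647-ADP tracer and 30 mM EDTA for 30 min. Read-out was excitation 340 nm with 665/615 nm emission ratio, converted to % conversion via an ATP–ADP titration curve.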

Series [4] addresses Phosphatidylinositol 4,5-bisphosphate 3-kinase catalytic subunit gamma isoform (Homo sapiens, UniProt P48736). Briefly: Inhibition of PI3K p110gamma by fluorescence based immunoassay.
Series [5] deals with Huh-7. As to the kind of experiment: Antiproliferative activity against human HuH7 cells incubated for 48 hrs by […] dye staining based assay. Format: functional, cell-based. The conditions noted are these: Huh-7, 48 h. A digest of the protocol: (§1)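 After 24 h attachment, they were exposed 48 h to increasing concentrations of 0.1 to 25. Cells were then fixed in cold 90% ethanol/5% acetic acid, nuclei were Hoechst-stained, and nuclei were counted by automated imaging.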

Series [6] concerns Caco-2. As to the kind of experiment: Antiproliferative activity against human Caco2 cells incubated for 48 hrs by […] dye staining based assay. The note with it: Caco-2, 48 h. Format: functional, cell-based. A digest of the protocol:
as §1

Another series deals with MDA-MB-231. Briefly: Antiproliferative activity against human MDA-MB-231 cells incubated for 48 hrs by […] dye staining based assay. The conditions noted are these: MDA-MB-231, 48 h. Format: functional, cell-based. A digest of the protocol: as §1
The test system of the next series is HCT-116. Briefly: Antiproliferative activity against human HCT116 cells incubated for 48 hrs by […] dye staining based assay. Format: functional, cell-based. The note with it: HCT-116, 48 h. In a few lines:
(§2)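 Cells were grown per ECACC recommendations and seeded in triplicate at 2 × 10³ (HCT-116) or 4 × 10³ (other lines) per well. After 24 h attachment, they were exposed 48 h to increasing concentrations of 0.1 to 25. Cells were then fixed in cold 90% ethanol/5% acetic acid, nuclei were Hoechst-stained, and nuclei were counted by automated imaging.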

The test system of series [7] is PC-3. As to the kind of experiment: Antiproliferative activity against human PC3 cells incubated for 48 hrs by […] dye staining based assay. It is filed as functional, cell-based. The note with it: PC-3, 48 h. In a few lines:
as §2

Series [8] relates to NCI-H727. As to the kind of experiment: Antiproliferative activity against human NCI-H727 cells incubated for 48 hrs by […] dye staining based assay. It is filed as functional, cell-based. The note with it: NCI-H727, 48 h. In a few lines:
as §2

The nature of series [9]: Antiproliferative activity against human Skin fibroblasts incubated for 48 hrs by […] dye staining based assay. The conditions noted are these: Skin fibroblast. In a few lines:
as §2

Series [10] relates to Caco-2. Briefly: Antiproliferative activity against human Caco2 cells assessed as cell diminution incubated for 48 hrs by […] dye staining based assay. Format: functional. In a few lines: as §2
Series [11] concerns PC-3. As to the kind of experiment: Antiproliferative activity against human PC3 cells assessed as cell diminution incubated for 48 hrs by […] dye staining based assay. Format: functional. A digest of the protocol:
as §2

A short description of series [12]: Antiproliferative activity against human Skin fibroblasts assessed as cell diminution incubated for 48 hrs by […] dye staining based assay. The note with it: skin fibroblast. In a few lines:
as §2

Series [13] has as its system Huh-7. Briefly: Antiproliferative activity against human HuH7 cells assessed as cell diminution incubated for 48 hrs by […] dye staining based assay. Format: functional. In a few lines: as §2
Series [14] concerns NCI-H727. As to the kind of experiment: Antiproliferative activity against human NCI-H727 cells assessed as cell diminution incubated for 48 hrs by […] dye staining based assay. It is filed as functional. In a few lines:
as §2

Sequence of Phosphatidylinositol 4,5-bisphosphate 3-kinase catalytic subunit gamma isoform (P48736 whole entry, looked up, canonical isoform): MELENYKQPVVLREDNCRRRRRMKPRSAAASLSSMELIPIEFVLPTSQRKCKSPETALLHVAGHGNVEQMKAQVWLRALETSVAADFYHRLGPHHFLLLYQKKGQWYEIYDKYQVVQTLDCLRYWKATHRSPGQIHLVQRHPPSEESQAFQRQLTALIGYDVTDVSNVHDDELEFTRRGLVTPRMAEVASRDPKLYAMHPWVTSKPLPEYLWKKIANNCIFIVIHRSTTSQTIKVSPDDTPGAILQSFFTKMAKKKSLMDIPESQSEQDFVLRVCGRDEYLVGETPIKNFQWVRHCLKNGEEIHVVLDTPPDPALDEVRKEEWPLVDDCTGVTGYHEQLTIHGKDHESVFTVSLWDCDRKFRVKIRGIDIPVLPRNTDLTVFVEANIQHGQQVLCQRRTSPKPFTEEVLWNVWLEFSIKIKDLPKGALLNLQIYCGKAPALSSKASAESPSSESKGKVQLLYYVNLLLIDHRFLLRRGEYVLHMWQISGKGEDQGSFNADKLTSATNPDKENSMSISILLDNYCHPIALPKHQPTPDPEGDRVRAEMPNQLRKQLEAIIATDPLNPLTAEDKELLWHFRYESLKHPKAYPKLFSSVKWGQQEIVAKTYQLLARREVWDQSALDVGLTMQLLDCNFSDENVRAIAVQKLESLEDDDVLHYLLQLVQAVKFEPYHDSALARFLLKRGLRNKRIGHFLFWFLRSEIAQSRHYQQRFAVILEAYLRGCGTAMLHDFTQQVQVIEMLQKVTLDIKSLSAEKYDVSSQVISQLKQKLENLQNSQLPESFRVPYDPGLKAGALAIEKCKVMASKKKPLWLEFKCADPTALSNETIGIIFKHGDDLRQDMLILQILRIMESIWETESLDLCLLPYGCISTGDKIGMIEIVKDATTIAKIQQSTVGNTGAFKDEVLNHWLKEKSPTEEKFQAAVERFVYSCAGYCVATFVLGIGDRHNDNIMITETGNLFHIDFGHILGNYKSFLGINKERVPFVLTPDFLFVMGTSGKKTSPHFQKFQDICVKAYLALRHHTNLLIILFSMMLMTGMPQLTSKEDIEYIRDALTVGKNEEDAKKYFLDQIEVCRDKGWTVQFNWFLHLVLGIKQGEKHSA
Sequence of Cyclin-dependent kinase 5/CDK5 activator 1 (Q00535 whole entry): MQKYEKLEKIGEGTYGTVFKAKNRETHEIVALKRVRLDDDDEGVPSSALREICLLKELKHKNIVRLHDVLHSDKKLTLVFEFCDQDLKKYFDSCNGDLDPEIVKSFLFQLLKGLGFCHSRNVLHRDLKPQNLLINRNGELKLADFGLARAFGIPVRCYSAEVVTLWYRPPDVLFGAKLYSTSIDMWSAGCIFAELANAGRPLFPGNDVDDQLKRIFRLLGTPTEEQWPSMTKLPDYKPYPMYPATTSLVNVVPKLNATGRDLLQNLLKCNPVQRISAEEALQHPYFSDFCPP
Sequence of Cyclin-dependent kinase 5/CDK5 activator 1 (Q15078 whole entry, further chain): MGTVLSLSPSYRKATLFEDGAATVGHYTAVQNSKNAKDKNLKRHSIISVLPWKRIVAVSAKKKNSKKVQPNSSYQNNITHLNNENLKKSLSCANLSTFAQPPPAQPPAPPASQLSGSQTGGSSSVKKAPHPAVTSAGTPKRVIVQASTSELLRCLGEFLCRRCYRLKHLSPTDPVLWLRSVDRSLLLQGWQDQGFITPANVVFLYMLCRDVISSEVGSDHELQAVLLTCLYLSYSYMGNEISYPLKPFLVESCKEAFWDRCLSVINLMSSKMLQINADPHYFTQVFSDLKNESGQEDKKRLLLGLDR
Sequence of PI3-kinase p110-alpha/p85-alpha (P27986 whole entry): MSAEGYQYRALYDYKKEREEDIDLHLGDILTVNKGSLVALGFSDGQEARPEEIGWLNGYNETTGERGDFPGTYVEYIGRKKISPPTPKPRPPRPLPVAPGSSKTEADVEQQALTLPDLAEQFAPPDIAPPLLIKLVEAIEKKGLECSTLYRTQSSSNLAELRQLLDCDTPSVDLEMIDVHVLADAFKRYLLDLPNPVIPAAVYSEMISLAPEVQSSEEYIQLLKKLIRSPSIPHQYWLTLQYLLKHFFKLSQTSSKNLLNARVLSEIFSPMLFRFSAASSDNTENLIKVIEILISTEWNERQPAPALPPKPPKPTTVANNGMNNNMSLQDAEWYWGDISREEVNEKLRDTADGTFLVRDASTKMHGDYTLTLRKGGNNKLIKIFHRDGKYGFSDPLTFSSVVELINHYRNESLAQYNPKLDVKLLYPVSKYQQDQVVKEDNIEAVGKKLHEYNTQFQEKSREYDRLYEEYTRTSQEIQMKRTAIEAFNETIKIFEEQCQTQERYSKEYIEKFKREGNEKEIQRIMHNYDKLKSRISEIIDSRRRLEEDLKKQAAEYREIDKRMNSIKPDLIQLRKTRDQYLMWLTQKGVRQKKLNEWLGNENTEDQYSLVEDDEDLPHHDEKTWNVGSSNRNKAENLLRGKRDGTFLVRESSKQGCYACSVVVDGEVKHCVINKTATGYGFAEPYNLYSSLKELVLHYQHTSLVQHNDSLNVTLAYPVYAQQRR
Sequence of PI3-kinase p110-alpha/p85-alpha (P42336 whole entry): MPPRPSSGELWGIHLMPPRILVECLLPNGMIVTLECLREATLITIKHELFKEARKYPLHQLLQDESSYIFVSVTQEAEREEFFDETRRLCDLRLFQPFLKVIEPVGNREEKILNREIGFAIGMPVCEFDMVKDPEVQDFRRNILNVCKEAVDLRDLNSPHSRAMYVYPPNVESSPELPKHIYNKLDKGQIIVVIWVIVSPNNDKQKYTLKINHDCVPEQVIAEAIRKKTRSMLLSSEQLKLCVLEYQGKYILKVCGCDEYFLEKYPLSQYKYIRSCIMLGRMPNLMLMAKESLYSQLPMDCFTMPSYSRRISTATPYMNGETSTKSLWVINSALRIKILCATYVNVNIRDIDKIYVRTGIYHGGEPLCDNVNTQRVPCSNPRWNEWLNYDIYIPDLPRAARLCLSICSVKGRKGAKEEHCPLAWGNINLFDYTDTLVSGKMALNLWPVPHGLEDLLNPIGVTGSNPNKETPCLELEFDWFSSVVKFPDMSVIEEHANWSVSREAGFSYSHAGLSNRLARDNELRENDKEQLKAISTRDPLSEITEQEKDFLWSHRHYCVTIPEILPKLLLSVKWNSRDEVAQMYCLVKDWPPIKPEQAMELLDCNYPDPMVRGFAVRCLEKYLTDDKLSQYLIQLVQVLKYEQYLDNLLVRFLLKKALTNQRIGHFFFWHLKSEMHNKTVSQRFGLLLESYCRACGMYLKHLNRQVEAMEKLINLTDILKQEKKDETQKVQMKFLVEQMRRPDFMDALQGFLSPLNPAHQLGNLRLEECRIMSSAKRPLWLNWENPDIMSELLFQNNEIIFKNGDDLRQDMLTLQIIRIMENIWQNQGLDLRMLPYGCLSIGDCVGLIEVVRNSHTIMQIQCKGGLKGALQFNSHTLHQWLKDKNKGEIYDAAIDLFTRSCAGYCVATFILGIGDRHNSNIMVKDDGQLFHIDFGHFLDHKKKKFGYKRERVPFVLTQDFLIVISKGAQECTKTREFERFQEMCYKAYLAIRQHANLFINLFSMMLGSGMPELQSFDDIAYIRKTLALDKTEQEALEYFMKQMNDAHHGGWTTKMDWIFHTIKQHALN

As a reminder, the IC50 is the concentration needed to halve the response being measured. Turning to `Cc1n[nH]c(=O)c2c1c1cc(Br)ccc1n2Cc1cccc(C#N)c1`, the IC50 in [1] was greater than 10000 nM; in series [2] it was greater than 10000 nM; in series [3], 91 nM; in [4], 295 nM; in the series on Huh-7 [5], 2000 nM; with Caco-2 [6], 2000 nM. Besides, the IC50 with MDA-MB-231 amounted to 4000 nM; with HCT-116, 5000 nM; with PC-3 [7], 2500 nM; in the series with NCI-H727 [8], 4000 nM; in series [9], 4000 nM.
`COc1ccc(Cn2c3ccc(Br)cc3c3c(C)n[nH]c(=O)c32)cc1`: the IC50 in series [1] is greater than 10000 nM; in series [2] it was greater than 10000 nM; in [3] it was 1500 nM; in series [4], 5200 nM; in the series with Huh-7 [5], 1500 nM; with Caco-2 [6], 2000 nM. Moreover, the IC50 is 5000 nM in the series with MDA-MB-231; 4000 nM in the series with HCT-116; 2500 nM in the series on PC-3 [7]; 5000 nM in the series on NCI-H727 [8]; 4000 nM in series [9].
On to `COc1cccc(Cn2c3ccc(Br)cc3c3c(C)n[nH]c(=O)c32)c1`, for which the IC50 in series [1] is greater than 10000 nM; in [2] it was greater than 10000 nM; in series [3], 1500 nM; in series [4], 2200 nM; in the series with Huh-7 [5] it was 2000 nM; in the series on Caco-2 [6] it was 2000 nM. Moreover, the IC50 came out at 4000 nM with MDA-MB-231; 2000 nM in the series with HCT-116; 2000 nM in the series on PC-3 [7]; 5000 nM in the series on NCI-H727 [8]; 3000 nM in series [9].
Consider `COc1ccc2c(c1)c1c(C)n[nH]c(=O)c1n2Cc1cccc([N+](=O)[O-])c1`, for which the IC50 in series [1] is greater than 10000 nM; in series [2] it was greater than 10000 nM; in series [3], 1800 nM; in the series with Huh-7 [5] it was 1500 nM; in the series on Caco-2 [6] it was 5000 nM; in the series on MDA-MB-231, 4000 nM. The IC50 in the series with HCT-116 was 4000 nM; in the series on PC-3 [7], 2500 nM; in the series on NCI-H727 [8] it was 4000 nM; in series [9], 2000 nM. Further, the Activity (in the series on Caco-2 [10]; with PC-3 [11]; in series [12]) was 50% throughout.
On to `COc1ccc2c(c1)c1c(C)n[nH]c(=O)c1n2Cc1ccc(C#N)cc1`, for which the IC50 was greater than 10000 nM in series [1]; greater than 10000 nM in [2]; 2900 nM in series [3]; 2000 nM in the series on Huh-7 [5]; 6000 nM in the series on Caco-2 [6]; 2000 nM with MDA-MB-231. The IC50 in the series on HCT-116 is 4000 nM; in the series on PC-3 [7], 2000 nM; with NCI-H727 [8] it was 2000 nM; in series [9] it was 5000 nM. For the same compound, the Activity in the series on PC-3 [11] is reported as 50%.
In the case of `Oc1cccc(-c2nc(N3CCOCC3)c3oc4ncccc4c3n2)c1` [PI-103], the IC50 was determined as 1500 nM with Huh-7 [5]; 900 nM in the series on Caco-2 [6]; 15000 nM in the series with MDA-MB-231; 1000 nM in the series with HCT-116; 1500 nM in the series with PC-3 [7]; 3000 nM in the series with NCI-H727 [8]. This compound also displayed a half-inhibitory concentration (IC50) in series [9] of 1500 nM. For the same compound, the Activity in the series with Huh-7 [13] was determined as 40%; in the series with NCI-H727 [14], 30%; in series [12], 30%.

The values are drawn from ChEMBL document CHEMBL2086312, “Synthesis and biological evaluation of new 5-benzylated 4-oxo-3,4-dihydro-5H-pyridazino[4,5-b]indoles as PI3Kα inhibitors” (Eur J Med Chem, 2012).
